Data taken from ChEMBL document CHEMBL1833789, “Inhibition of xc⁻ transporter-mediated cystine uptake by sulfasalazine analogs” (Bioorg Med Chem Lett, 2011).

Target: T1, Cystine/glutamate transporter (Homo sapiens, UniProt Q9UPY5)
T1 sequence (Q9UPY5 whole entry): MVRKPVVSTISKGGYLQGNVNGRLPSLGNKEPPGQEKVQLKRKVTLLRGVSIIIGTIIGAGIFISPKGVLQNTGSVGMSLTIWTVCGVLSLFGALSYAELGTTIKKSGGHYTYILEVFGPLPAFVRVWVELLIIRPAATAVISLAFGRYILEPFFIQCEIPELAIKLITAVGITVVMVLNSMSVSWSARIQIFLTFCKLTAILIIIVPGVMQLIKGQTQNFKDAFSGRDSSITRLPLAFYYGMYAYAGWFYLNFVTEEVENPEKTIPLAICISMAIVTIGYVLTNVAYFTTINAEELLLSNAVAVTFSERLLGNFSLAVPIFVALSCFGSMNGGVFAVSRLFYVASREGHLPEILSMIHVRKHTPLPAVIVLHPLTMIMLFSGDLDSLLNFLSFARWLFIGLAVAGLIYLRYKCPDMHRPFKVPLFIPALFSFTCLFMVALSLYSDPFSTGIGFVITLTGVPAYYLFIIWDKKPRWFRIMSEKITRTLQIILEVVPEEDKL
Experiment: Inhibition of xc-cystine-glutamate antiporter-mediated cystine uptake in human U87 cells using L-[14C]cystine as substrate after 15 mins by liquid scintillation counting
Assay type: cell-based, U-87MG ATCC
How it was run: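 U87 human glioblastoma-astrocytoma cells, seeded at 0.067 × 10^6 per well and grown 6 days to confluency. Washed with pre-warmed sodium-free choline-chloride uptake buffer (HEPES 10 mM, pH 7.4), then given 80 µM L-[14C(U)]-cystine at 37 °C with or without inhibitor at various concentrations. Uptake stopped by three ice-cold washes, cells lysed in 0.1 N NaOH, counts normalized to protein.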

**Q.** Which IC50 does the source give for `N[C@@H](C(=O)O)c1ccc(C(=O)O)cc1` here?
**A.** > 1000 µM

**Q.** With `COC(=O)c1cc(C#Cc2ccc(S(=O)(=O)Nc3ccccn3)cc2)ccc1O` as the molecule, how does the IC50 read?
**A.** > 1000 µM

**Q.** Which IC50 does the source give for `O=C(O)c1cc(C#Cc2ccc(S(=O)(=O)Nc3ccccn3)cc2)ccc1O` here?
**A.** 30 µM

**Q.** Which IC50 does the source give for `COC(=O)c1cc(/C=C/c2ccc(S(=O)(=O)Nc3ccccn3)cc2)ccc1O` here?
**A.** 900 µM

**Q.** `O=C(O)c1cc(/C=C/c2ccc(S(=O)(=O)Nc3ccccn3)cc2)ccc1O` was tested. Which IC50 did it give?
**A.** 70 µM

**Q.** For `COC(=O)c1cc(CCc2ccc(S(=O)(=O)Nc3ccccn3)cc2)ccc1O`, which IC50 is on record?
**A.** > 1000 µM

**Q.** How did the IC50 turn out when `O=C(O)c1cc(CCc2ccc(S(=O)(=O)Nc3ccccn3)cc2)ccc1O` was run?
**A.** 700 µM

**Q.** How did the IC50 turn out when `O=C(O)c1cccc(C#Cc2ccc(S(=O)(=O)Nc3ccccn3)cc2)c1` was run?
**A.** 75 µM

**Q.** How did the IC50 turn out when `O=C(O)c1cccc(CCc2ccc(S(=O)(=O)Nc3ccccn3)cc2)c1` was run?
**A.** 920 µM

**Q.** Which IC50 does the source give for `O=C(O)c1cc(/N=N/c2ccccc2)ccc1O` here?
**A.** 200 µM

**Q.** For `O=C(O)c1cc(C#Cc2ccccc2)ccc1O`, which IC50 is on record?
**A.** 150 µM

**Q.** With `O=C(O)c1cccc(C#Cc2ccccc2)c1` as the molecule, how does the IC50 read?
**A.** 270 µM

**Q.** Which IC50 does the source give for `N[C@H](C(=O)O)c1ccc(C(=O)O)cc1` here?
**A.** 15 µM

**Q.** For `Nc1ccc(O)c(C(=O)O)c1` [MESALAMINE], which IC50 is on record?
**A.** > 1000 µM

**Q.** Which IC50 does the source give for `Nc1ccc(S(=O)(=O)Nc2ccccn2)cc1` [SULFAPYRIDINE] here?
**A.** > 1000 µM

**Q.** `O=C(O)c1cc(/N=N/c2ccc(S(=O)(=O)Nc3ccccn3)cc2)ccc1O` [SULFASALAZINE] was tested. Which IC50 did it give?
**A.** 30 µM

**Q.** How did the IC50 turn out when `Cc1cccnc1NS(=O)(=O)c1ccc(C#Cc2ccc(O)c(C(=O)O)c2)cc1` [SUSALIMOD] was run?
**A.** 70 µM
